The list is not random: actives were taken first. Their share in the collection is about 3.4%.
CHT inh: human CHT choline transport inhibition; Q9GZV3; CHT-expressing cells, membrane potential dye, choline response; active compounds read low; B-score at 10 µM; 0.86% of 310,000 active; AID 488975;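 active = B-score over 3 SD under the library average, and starting fluorescence ratio not unusually high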;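 also: choline stimulus applied at its EC90 after an EC20 pre-addition; B-score computed on integrated fluorescence ratio after choline addition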
Target sequence (Q9GZV3 whole entry, looked up): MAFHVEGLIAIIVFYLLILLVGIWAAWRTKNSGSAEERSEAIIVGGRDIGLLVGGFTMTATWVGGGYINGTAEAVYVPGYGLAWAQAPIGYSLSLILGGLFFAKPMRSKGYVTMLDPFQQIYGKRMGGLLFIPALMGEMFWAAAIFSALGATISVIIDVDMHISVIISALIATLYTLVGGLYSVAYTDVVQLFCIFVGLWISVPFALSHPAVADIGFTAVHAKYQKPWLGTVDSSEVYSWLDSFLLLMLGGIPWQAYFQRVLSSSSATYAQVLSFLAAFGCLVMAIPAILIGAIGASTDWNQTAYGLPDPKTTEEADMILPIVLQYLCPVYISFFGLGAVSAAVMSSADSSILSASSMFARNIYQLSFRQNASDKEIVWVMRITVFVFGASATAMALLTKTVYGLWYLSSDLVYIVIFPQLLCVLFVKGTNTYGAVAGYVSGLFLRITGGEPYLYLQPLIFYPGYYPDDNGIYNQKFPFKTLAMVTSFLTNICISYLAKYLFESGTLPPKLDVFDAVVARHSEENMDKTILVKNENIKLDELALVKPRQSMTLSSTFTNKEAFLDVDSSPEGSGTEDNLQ
VIM-2 inhibitor: inhibitors of Pseudomonas aeruginosa VIM-2 metallo-beta-lactamase | purified VIM-2, nitrocefin hydrolysis, epi-absorbance fluorescence | inhibition, % at 5.6 µM | 0.89% of 290,000 active | AID 1527;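 active = inhibition above the mean of all tested compounds plus 3 SD, cutoff set per screening run, cut at about 7.5% in these data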;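 also: red hydrolysis product quenches plate fluorescence so inhibitors raise well fluorescence; 0% = enzyme with DMSO and 100% = DMSO without enzyme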
IMP-1 inhibitor: blocks Pseudomonas aeruginosa IMP-1 metallo-beta-lactamase; purified IMP-1, nitrocefin hydrolysis, epi-absorbance fluorescence; inhibition, % at 5.6 µM; 0.45% of 290,000 active;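 active = inhibition above the mean plus 3 SD of all compounds in the same screening run, cut at about 4.5% in these data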;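 also: 0% = IMP-1 with DMSO and 100% = DMSO wells lacking enzyme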
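Assay system: purified recombinant IMP-1 beta-lactamase. Input: IMP-1 0.2 nM before substrate addition. Buffer or medium: Zinc- and detergent-supplemented HEPES buffer, pH 7.1. Schedule: 25 °C, 15 min preincubation, 25 min reaction. Signal: Epi-absorbance fluorescence, 480 nm excitation, 530 nm emission. Evaluation: percent inhibition from optical density relative to buffer-blank wells.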
CHT PAM: allosterically activates the human high affinity choline transporter; Q9GZV3; CHT-expressing cells, membrane potential dye, choline EC20; active compounds read high; LV-AA mutant CHT in HEK293 cells; B-score at 10 µM; 0.49% of 310,000 active;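 active = initial fluorescence not abnormally high and integrated response B-score, plate-corrected, over 3 SD above library mean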
ANO1 block: mouse TMEM16A channel inhibition, primary screen; normalized B-score (activity score, 25-100; higher = stronger inhibition) at 10 µM; 1.2% of 310,000 active; AID 588511; Q8BHY3; HEK293 TMEM16A/YFP iodide influx fluorescence, ionomycin;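 active = ratio plate-corrected score three or more library SD toward inhibition, starting fluorescence score within five deviations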;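 also: score derived from kinetic fluorescence span divided by baseline fluorescence per well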
ANO1 activ: activators or potentiators of mouse TMEM16A chloride channel; Q8BHY3; HEK293 TMEM16A/YFP-H148Q/I152L, iodide quench fluorescence; active compounds read low; B-score at 10 µM; 0.3% of 340,000 active; AID 623877;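 active = fluorescence-ratio B-score plate-corrected deviation score at least 3 library SD below zero, with starting fluorescence score within 5 deviations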;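 also: channel opened by trigger with iodide after compound preincubation; score built on the fluorescence ratio of max minus min over baseline; more negative score means more quench and so TMEM16A activation or potentiation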
CHT act confirm: human CHT activation, confirmatory screen. CHT-expressing cells, membrane potential dye fluorescence (FDSS); % of choline EC20–EC90 response window; HEK293 expressing CHT LV-AA mutant; choline added at its EC20. AID 504833. activation, % at 10 µM. shares compounds with CHT PAM. 91% of 2,500 active;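 active = primary screen active, with duplicate mean activation above negative control mean plus 3 SD, cut at about 11% in these data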
HEK293 MP dye: counter-screen for CHT activators: effect in parental HEK293 cells; shares compounds with CHT PAM; membrane potential dye fluorescence (FDSS); measured after EC20 choline addition; ratio readout change at 10 µM, hits read low; 62% of 2,500 active;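 active = duplicate-averaged ratio beyond 3 SD from buffer wells, up or down, though filed actives are nearly all decreases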
* = called active by the depositor; i = inactive; / = no result shown.

SMILES	CHT inh	VIM-2 inhibitor	IMP-1 inhibitor	CHT PAM	ANO1 block	ANO1 activ	CHT act confirm	HEK293 MP dye
CN1CCN(c2ncnc3c2sc2nc(N4CCOCC4)c4c(c23)CCC4)CC1	/	7	-3	/	/	/	/	/
Cn1c(CCN2CCCCC2)nc2cc([N+](=O)[O-])ccc21	i	0	-2	8.5*	i	i	58*	-62*
Cc1cc(C)c(S(=O)(=O)NCC(=O)NCc2cc(=O)n(C)c(=O)n2C)c(C)c1	i	-2	-2	i	i	i	/	/
COc1ccc(CCNC(=O)C2CCN(Cc3nc(-c4cccc(Cl)c4)oc3C)CC2)cc1OC	i	-1	-1	i	i	i	30*	-36*
Cc1ccc(/C(O)=C2/C(=O)C(=O)N(CC(=O)O)C2c2ccc([N+](=O)[O-])cc2)cc1 (configuration not stated)	i	-1	-2	i	i	i	/	/
CSc1ccccc1C(=O)C1CCCN(C(=O)CCN2CCCO2)C1 (configuration not stated)	i	-1	-1	i	i	i	/	/
COc1cc(C(=O)OCC(=O)NC2CC2)ccc1OCCC(C)C	/	/	/	/	/	i	/	/
CCCc1nnc(SCC(=O)O)n1CC	i	-1	-3	i	i	i	/	/
COC(=O)C(Cc1ccc(O)cc1)NC(=O)C(C)NC(=O)c1ccc(C(C)(C)C)cc1 (configuration not stated)	i	-4	-3	i	i	i	/	/
CCc1nnc(NC(=O)CSc2nnc3nc(C)cc(C)n23)s1	i	-1	-2	8.5*	i	i	52*	-61*
CC(c1ccccc1)N(CCC(c1ccccc1)C1CCOC(C)(C)C1)C(=O)c1ccco1 (configuration not stated)	i	-1	-3	6.4*	i	i	34*	i
Cc1ccc(NC(=O)COC(=O)Cn2ccc(=O)[nH]c2=O)cc1C	/	/	/	/	/	i	/	/
O=C(c1ccco1)N(CCC(c1ccccc1)c1ccco1)Cc1ccccc1 (configuration not stated)	i	-4	-2	6.4*	i	i	40*	i
CCCc1nc2c(sc3nc4c(cc32)COC(C)(C)C4)c(=O)n1CCN(C)C	i	0	-3	i	i	i	/	/
Cc1noc(C)c1COc1cccc(C(=O)OC(C)C#N)c1 (configuration not stated)	i	-1	-2	i	i	i	/	/
Cc1nc2c(C)cccc2c2c1CCN2c1ccccc1F	i	6	-2	i	i	i	47*	-54*
CCCCN(CCCC)CC(O)COc1ccccc1Br (configuration not stated)	i	-1	-3	6.7*	i	i	26*	i
COc1cc(-c2noc(C)c2/C=C/c2ccc(N)cc2)cc(OC)c1OC	i	1	-4	10*	i	i	42*	i
CCC(Sc1nc(-c2ccccc2)cc(=O)[nH]1)C(=O)O (configuration not stated)	i	-2	-3	i	i	i	/	/
Cc1cccn2c(Nc3ccccc3)c(-c3ccccn3)nc12	i	2	-4	i	i	i	41*	-25*
Cn1cccc/c1=N\c1cccc[n+]1C	i	-1	-1	i	i	i	67*	-56*
CCc1cccc(C)c1NC(=O)CN(C)Cc1ccccc1F	i	-3	-4	i	i	i	13*	i
CC(NC(=O)c1ccc(S(=O)(=O)NCc2ccco2)cc1)c1ccc(F)cc1 (configuration not stated)	/	/	/	/	/	i	/	/
CCOC(=O)c1cnn(-c2sc(C(=O)OCC)c(C)c2C(=O)OCC)c1N	i	-3	-2	6.6*	100*	i	-3	i
COc1ccc(CNS(=O)(=O)c2cn(C)c(=O)n(C)c2=O)cc1	i	1	-1	i	i	i	/	/
SMILES	CHT inh	VIM-2 inhibitor	IMP-1 inhibitor	CHT PAM	ANO1 block	ANO1 activ	CHT act confirm	HEK293 MP dye
Cc1ccc(-n2c(SCC(=O)Nc3cccc(S(=O)(=O)NC4=NCCCCC4)c3)nc3ccccc3c2=O)cc1C	i	-4	-1	i	i	i	/	/
O=C(N[C@@H]1CCC(=O)N(CC[C@H](Oc2ccccc2)c2ccccc2)CC1)OCc1ccccc1	i	-3	-2	i	i	i	25*	i
CCOC(=O)C1CCN(C(=O)CNC(=O)Cn2c(C)cc3ccccc3c2=O)CC1	i	-2	-4	i	i	i	/	/
Cc1ccc(CNS(=O)(=O)c2c(C)[nH]c(C)c2C(=O)N2CCCCC2)cc1	i	0	-3	i	i	i	/	/
O=C1CSC(c2ccc(F)c(F)c2)N1c1ccccc1F (configuration not stated)	i	0	0	i	i	i	/	/
COC(=O)c1ccc(CSc2nc3ccccc3c(=O)n2-c2ccccc2)o1	i	-7	-3	8.6*	i	i	19*	i
CCC(=O)N1CCc2cc(S(=O)(=O)N3CCN(c4cc(Cl)ccc4C)CC3)ccc21	i	-1	-3	i	i	i	/	/
CC(=O)c1cnc(Nc2nc(C)c3ccccc3n2)nc1C	i	1	0	i	i	/	44*	-45*
Cn1cc(C(=O)C(=O)N2CCOCC2)c2ccccc21	i	0	0	i	i	i	/	/
Cc1cccn2c(=O)c3cc(C(=O)NC4CCCC4)c(=N)n(CCc4ccccc4)c3nc12	i	4	-4	i	i	i	10	-29*
CC(=O)c1c(C)nc2ccccc2c1N	i	-1	-2	8.6*	i	i	56*	-44*
O=C(c1cccc(C(F)(F)F)c1)N1CCN(CCc2ccccc2)CC1	i	1	-3	i	i	i	/	/
O=C(Nc1ccccc1F)C1CCCN1S(=O)(=O)c1cccc2nsnc12 (configuration not stated)	i	-1	-2	i	i	i	/	/
